In the library only some 2.3% were active in any assay of this set; here they are far more common.
OXTR ag – activates the human oxytocin receptor | P30559 | CHO-OTR cells, Fluo-8 calcium fluorescence; normalized: DMSO 0%, oxytocin 100% | activation, % at 3 µM | hit rate 0.32% among 320,000;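 active = activation above the mean of all tested compounds plus 3 SD, cutoff set per screening run, cut at about 20% in these data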;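 also: peak over basal fluorescence ratio from a 100 s FLIPR kinetic read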
Target sequence (P30559 whole entry, looked up): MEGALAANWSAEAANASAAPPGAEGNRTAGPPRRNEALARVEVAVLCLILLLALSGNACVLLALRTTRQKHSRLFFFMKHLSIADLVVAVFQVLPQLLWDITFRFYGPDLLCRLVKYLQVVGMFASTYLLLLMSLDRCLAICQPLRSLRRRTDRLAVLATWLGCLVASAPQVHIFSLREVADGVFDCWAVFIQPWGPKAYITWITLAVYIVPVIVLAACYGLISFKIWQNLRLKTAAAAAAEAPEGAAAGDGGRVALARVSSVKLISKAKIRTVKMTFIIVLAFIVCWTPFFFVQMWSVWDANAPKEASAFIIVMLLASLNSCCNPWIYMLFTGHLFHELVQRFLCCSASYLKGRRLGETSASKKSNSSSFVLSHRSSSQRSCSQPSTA
OXTR potentiate – potentiates the human oxytocin receptor response. P30559. CHO-OTR cells, Fluo-8 calcium fluorescence, potentiator mode; 0% = oxytocin EC15, 100% = EC100. activation, % at 3 µM. hit rate 0.061% among 320,000. AID 2445;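 active = activation above that plate's cutoff, the mean activation of tested compounds plus 3 SD, cut at about 6.6% in these data, passing the limit was not always enough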;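 also: 100% uses oxytocin at 75 nM as the full agonist control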
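Assay system: CHO-OTR cells, human receptor / Also added: oxytocin at about EC15, sub-maximal agonist stimulus / Dosing: single dose, 3.0 µM nominal final compound concentration / Incubation: 6 min pre-incubation, 100 s read / Technique: Fluo-8 calcium dye fluorescence / Read-out: % activation vs EC15 and EC100 oxytocin / Benchmarks: EC15 oxytocin low, 75 nM oxytocin high / Replicates: singlicate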
TAAR1 agonist – human TAAR1 agonism; Q96RJ0; CHO RD-HGA16 TAAR1, Fluo-8 calcium fluorescence; vehicle wells 0%, saturating PEA agonist 100%; activation, % at 3 µM; hit rate 0.99% among 360,000; AID 624467;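 active = activation above the mean activation of all test compounds in the run plus 3 SD, cut at about 38% in these data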
Target sequence (Q96RJ0 whole entry, looked up): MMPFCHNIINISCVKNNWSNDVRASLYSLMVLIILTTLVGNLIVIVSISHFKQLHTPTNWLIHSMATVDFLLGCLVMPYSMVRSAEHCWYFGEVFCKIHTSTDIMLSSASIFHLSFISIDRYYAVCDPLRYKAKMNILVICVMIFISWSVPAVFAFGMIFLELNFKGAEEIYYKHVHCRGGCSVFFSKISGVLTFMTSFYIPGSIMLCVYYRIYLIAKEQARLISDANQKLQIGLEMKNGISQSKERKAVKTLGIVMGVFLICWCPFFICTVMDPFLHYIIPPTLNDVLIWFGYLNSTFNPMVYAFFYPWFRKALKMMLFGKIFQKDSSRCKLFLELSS
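Test system: RD-HGA16 (CHO) cells co-expressing Gα16 and hTAAR1; dosing: one-point dosing at 3 µM (nominal); timing: 17-24 h seeding, 75 min 37 °C dye, 30 min RT; signal: kinetic Fluo-8 calcium fluorescence; read-out basis: % activation relative to PEA EC100 response; controls: DMSO and PEA EC100; replicates: n 1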
V1aR counter – counter-screen for oxytocin receptor agonists: human V1a receptor agonists; P37288; CHO-V1R cells, Fluo-8 calcium fluorescence, agonist mode; 0% DMSO, 100% 3 nM vasopressin; activation, % at 3 µM; hit rate 0.25% among 320,000; AID 2797;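 active = activation above the mean activation of all tested compounds plus 3 SD, per screening run, cut at about 20% in these data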;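 also: signal is peak over basal fluorescence ratio across a 100 second FLIPR read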
TAAR1 antagonist – human TAAR1 antagonism. CHO RD-HGA16 TAAR1, Fluo-8 calcium fluorescence, antagonist. Q96RJ0. hit rate 1.5% among 360,000. inhibition, % at 3 µM;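 active = inhibition above a per-plate cutoff, the mean inhibition of test compounds on that plate plus 3 SD, cut at about 49% in these data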;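 also: 0% = DMSO plus EC80 beta-PEA response and 100% = DMSO alone without agonist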
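System: RD-HGA16 CHO cells with stable hTAAR1 and Gα16 | Probe or stimulus: EC80 β-phenethylamine stimulus | Dosing: 3 µM, single point | Times: Dye loading 75 min at 37 °C, then 30 min room temperature | Measured by: Fluo-8 calcium-sensitive fluorescence | Read-out basis: % inhibition of agonist calcium response | Replicates: n of 1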
TAAR1 ag conf – human TAAR1 agonism, confirmed | CHO RD-HGA16 TAAR1, Fluo-8 calcium fluorescence; scaled: DMSO 0%, maximal phenethylamine 100% | shares compounds with TAAR1 agonist | hit rate 82% among 2,400 | AID 651783 | activation, % at 3 µM;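 active = activation above a cutoff set at the run's mean compound activation plus 3 SD, cut at about 39% in these data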
Ga16 ag counter – counter-screen for TAAR1 agonists: nonselective agonists in parental cells; CHO-Ga16 parental, Fluo-8 calcium fluorescence; normalized to maximal ATP response, DMSO zero; AID 651787; shares compounds with TAAR1 agonist; hit rate 50% among 2,400; activation, % at 3 µM;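 active = activation above the run cutoff, the mean activation over all tested wells plus 3 SD, cut at about 12% in these data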;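 also: 0% = DMSO wells and 100% = maximal ATP response on the peak over basal ratio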
TAAR1 desensitize – counter-screen for human TAAR1 agonists: agonists that desensitize TAAR1; inhibition, % at 3 µM; AID 651951; CHO RD-HGA16 hTAAR1, Fluo-8 calcium, beta-PEA response inhibition; hit rate 46% among 2,400; shares compounds with TAAR1 agonist;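 active = inhibition above the run cutoff, the mean inhibition of all test compounds plus 3 SD, cut at about 49% in these data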;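 also: beta-PEA stimulus applied at its EC80; loss of beta-PEA calcium signal after compound pretreatment read as receptor desensitization; 0% = DMSO with beta-PEA at EC80 and 100% = DMSO alone without agonist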
Ga16 antag count – nonselective Ga16 antagonism, counter-screen. shares compounds with TAAR1 agonist. CHO-Ga16 ATP-induced calcium, Fluo-8 fluorescence. inhibition, % at 3 µM. hit rate 39% among 2,400;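 active = inhibition above the plate's mean compound inhibition plus 3 SD, computed per plate, cut at about 22% in these data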;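 also: 0% = EC80 ATP with DMSO and 100% = DMSO wells without ATP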
* hit, by the source's call; . = no result shown; + = active, no number.

SMILES	OXTR ag	OXTR potentiate	TAAR1 agonist	V1aR counter	TAAR1 antagonist	TAAR1 ag conf	Ga16 ag counter	TAAR1 desensitize	Ga16 antag count
CC(C)N(C)CCOC(=O)/C=C/c1ccccc1	2.0	4.8	72.6*	0.5	54.2*	2.6	0.1	11.2	-0.2
CN(C(=O)COC(=O)c1cc(S(=O)(=O)N2CCOCC2)ccc1F)C1CCS(=O)(=O)C1 (centres undefined)	-1.2	-10.8	1.1	0.6	-7.0	.	.	.	.
O=C1C2C3CC4C5C3C1C5C1(SCCS1)C42 (centres undefined)	.	.	-0.5	.	0.8	.	.	.	.
CC(=O)c1ccc(S(=O)(=O)N(CC(=O)NC2CC2)Cc2ccc(F)cc2)cc1	.	.	-0.2	.	3.5	.	.	.	.
c1ccc2c(CC3=NCCN3)cccc2c1	-0.6	-4.4	96.8*	0.3	74.4*	95.3*	9.7	90.4*	-1.3
COc1cccc(CN(C)C(=O)c2ccccc2SCC(=O)N2CCCC2)c1	0.3	0.9	1.0	1.0	2.7	.	.	.	.
Clc1cccc(-c2nc(NCCCN3CCOCC3)c3ccccc3n2)c1	6.2	-14.5	16.2	1.8	28.9	.	.	.	.
CCn1c(=O)c(C(=O)NCc2ccc(F)cc2)c(O)c2ccccc21	0.5	-1.4	-0.3	1.0	-19.4	.	.	.	.
O=C(COC(=O)/C=C/c1cccc(C(F)(F)F)c1)NCc1cccs1	-1.5	-6.7	78.9*	0.6	66.5*	65.7*	43.9*	44.9	19.4
CN(C)Cc1c(C(C)(C)O)[nH]c2cc(C(F)(F)F)ccc12	.	.	0.3	.	-20.8	.	.	.	.
COc1ccc(CC(N)c2csc(NC(=O)Nc3ccc(OC)cc3)n2)cc1 (centres undefined)	.	.	24.6	.	25.9	.	.	.	.
CCCCCCCCN1C(=O)[C@H](CC(=O)N2CCCC2)C[C@@]2(C(=O)OC)CC(C)(C)CC=C12	.	.	0.7	.	-30.0	.	.	.	.
COC(=O)C1=C(C)N(Cc2cccc(C(F)(F)F)c2)C(=NCc2ccc3c(c2)OCO3)NC1c1ccccc1 (centres undefined)	.	.	43.3*	.	47.6	46.5*	14.4*	30.9	27.1*
COc1ccc(NC(=O)N2CCc3ccccc3C2)cc1OC	-0.2	-0.4	58.9*	-0.4	-13.7	66.0*	2.9	12.0	0.9
Cc1cccc2nc(-c3ccccc3)c(-c3ccc(CN4CCC(c5nc6ccccc6[nH]5)CC4)cc3)nc12	.	.	9.7	.	14.7	.	.	.	.
CCn1c(=O)cc(SCC(=O)Nc2cccc(C)n2)c2ccccc21	-0.3	-8.4	5.2	-0.9	4.0	.	.	.	.
COc1ccc(OC)c(-c2cc(C(=O)N/N=C/c3ccc(F)cc3)c3ccccc3n2)c1	-0.6	-4.1	2.4	-0.2	-18.3	.	.	.	.
CCOc1ccc2noc3c2c1C(=O)c1ccccc1-3	59.4*	-14.2	68.5*	75.1*	42.9	26.2	35.6*	28.5	40.5*
CC1(c2ccc(OC(F)F)cc2)NC(=O)N(CC(=O)c2ccc3c(c2)OCO3)C1=O (centres undefined)	41.1*	-22.1	135.9*	38.9*	95.7*	118.5*	80.5*	101.6*	49.4*
CCCOc1ccc(C(=O)NNC(=S)NC(=O)c2ccco2)cc1	94.9*	-21.3	156.4*	97.7*	105.1*	147.2*	119.3*	103.6*	71.6*
O=C(NCCc1ccccc1Cl)[C@@H]1CCCN1C(=O)[C@@H](NS(=O)(=O)c1ccc(F)cc1F)c1ccccc1	.	.	40.9*	.	55.5*	57.0*	2.7	69.3*	17.2
Cc1ccccc1C(=O)N[C@H](C(=O)N1CCC[C@H]1C(=O)NCCc1ccccc1Cl)c1ccccc1	.	.	53.3*	.	41.1	75.0*	3.3	79.2*	11.2
Cc1ccc(C(=O)NNC(=S)NC(=O)c2ccccc2)cc1	87.7*	-18.7	166.5*	96.1*	106.5*	136.3*	92.2*	92.7*	79.0*
Cc1nc(SCc2nc3ccccc3[nH]2)c2oc3ccccc3c2n1	-2.3	0.6	12.5	-0.2	16.3	.	.	.	.
Cc1cc(Br)ccc1NC(=O)CN(C)C(=O)C1CSC2(C)CCC(=O)N12 (centres undefined)	1.6	-3.6	18.7	0.7	-6.5	.	.	.	.
SMILES	OXTR ag	OXTR potentiate	TAAR1 agonist	V1aR counter	TAAR1 antagonist	TAAR1 ag conf	Ga16 ag counter	TAAR1 desensitize	Ga16 antag count
O=C(CSc1nc2ccccc2c(=O)n1Cc1ccc(F)cc1)NCc1cccs1	-1.1	-0.2	94.6*	-0.4	96.3*	92.4*	52.3*	99.0*	68.4*
c1ccc(C2CNCCc3ccccc32)cc1 (centres undefined)	2.0	-11.4	63.7*	1.2	74.4*	94.7*	1.2	92.1*	8.1
COCCCNC(=O)c1ccc2sc(C3=C[C@@H](O)[C@@H](O)[C@@H](CO)O3)nc2c1	.	.	2.0	.	-12.2	.	.	.	.
CCCN1C(=O)/C(=C\C=C2\N(CC)c3ccccc3C2(C)C)SC1=S	.	.	68.5*	.	64.8*	50.5*	66.4*	73.2*	82.3*
Cc1ccc(S(=O)(=O)n2nc(OC(=O)c3cccc(F)c3)cc2N)cc1	6.2	-4.9	103.1*	0.1	8.8	56.5*	38.5*	26.0	15.2
O=C(O)c1ccc(NC(=S)NC(=O)c2ccc3ccccc3c2)cc1	4.1	-3.6	47.1*	4.6	12.1	39.6*	31.9*	25.8	26.2*
O=C(Nc1cccc(N2C(=O)C=CC2=O)c1)c1cccs1	1.8	-3.1	56.7*	1.2	21.9	27.4	18.9*	23.9	21.6*
Nc1ccc(N=Nc2ccccc2)cc1[N+](=O)[O-]	.	.	-0.8	.	3.5	.	.	.	.
CC(Cc1ccccc1)N/C=C1\CC(=O)NC1=O (centres undefined)	1.0	-1.4	74.1*	1.2	52.6*	71.7*	-0.5	22.8	6.5
CC(C(=O)Nc1ccc2c(c1)OCCO2)c1ccc([N+](=O)[O-])cc1 (centres undefined)	44.5*	-20.8	127.7*	42.8*	76.5*	122.8*	85.3*	78.3*	40.4*
O=C(Cc1ccccc1)Nc1cccc(-c2nc3ncccc3o2)c1	5.2	-13.8	14.8	3.3	24.2	.	.	.	.
COC(=O)C1=C(CS(=O)(=O)c2ccc(OC)cc2)NC(=O)NC1c1ccccc1 (centres undefined)	0.7	-1.5	0.0	-0.4	-4.6	.	.	.	.
CC1(c2ccc([N+](=O)[O-])cc2)NC(=O)N(CC(=O)c2ccc3c(c2)OCO3)C1=O (centres undefined)	34.0*	-19.6	90.1*	23.3*	47.2	117.3*	70.5*	75.9*	36.7*
CC(=O)Nc1ccc(S(=O)(=O)NCC2(N3CCOCC3)CCCCC2)cc1	.	.	4.5	.	-11.4	.	.	.	.
Cc1ccc(NC(=O)/C(C#N)=C(\N)C(Cl)(Cl)Cl)nc1	0.1	-15.9	.	0.5	.	.	.	.	.
COc1ccc(C(=O)CC(=O)C(=O)Nc2cccc([N+](=O)[O-])c2C)cc1	-0.2	-10.5	70.8*	1.2	7.7	82.5*	61.8*	34.7	22.8*

Screening results (PubChem BioAssay)
